Data taken from ChEMBL document CHEMBL3785023, “Development and Pharmacological Characterization of Selective Blockers of 2-Arachidonoyl Glycerol Degradation with Efficacy in Rodent Models of Multiple Sclerosis and Pain” (J Med Chem, 2016).

Tests used:
[1] = target: T1, Fatty-acid amide hydrolase 1 (Mus musculus, UniProt O08914); assay: Inhibition of FAAH in mouse brain membrane using [13C]oleamide as substrate by LC-MS analysis; assay type: cell membranes
T1 sequence (O08914 whole entry): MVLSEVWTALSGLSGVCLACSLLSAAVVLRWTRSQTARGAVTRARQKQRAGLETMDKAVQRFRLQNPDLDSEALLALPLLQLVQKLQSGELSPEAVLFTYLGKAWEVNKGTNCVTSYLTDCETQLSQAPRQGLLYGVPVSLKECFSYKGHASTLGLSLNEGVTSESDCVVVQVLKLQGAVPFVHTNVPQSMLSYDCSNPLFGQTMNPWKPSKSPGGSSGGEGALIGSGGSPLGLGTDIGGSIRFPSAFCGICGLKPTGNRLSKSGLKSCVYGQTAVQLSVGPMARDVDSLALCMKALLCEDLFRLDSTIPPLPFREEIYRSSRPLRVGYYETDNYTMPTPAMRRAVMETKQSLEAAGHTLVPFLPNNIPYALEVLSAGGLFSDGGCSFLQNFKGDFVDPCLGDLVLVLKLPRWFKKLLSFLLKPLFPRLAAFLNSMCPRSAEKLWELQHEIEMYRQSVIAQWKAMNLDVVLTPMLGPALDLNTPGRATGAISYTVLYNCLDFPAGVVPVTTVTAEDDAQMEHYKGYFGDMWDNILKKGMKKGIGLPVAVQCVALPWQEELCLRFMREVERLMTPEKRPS

[2] = target: T2, Fatty-acid amide hydrolase 1 (Rattus norvegicus, UniProt P97612); assay: Inhibition of FAAH in rat brain membranes using N-arachidonoyl-[14C]-ethanolamine as substrate assessed as reduction in [14C]ethanolamine production incubated for 30 mins by scintillation counting method; assay type: cell membranes, Membrane
T2 sequence (P97612 whole entry): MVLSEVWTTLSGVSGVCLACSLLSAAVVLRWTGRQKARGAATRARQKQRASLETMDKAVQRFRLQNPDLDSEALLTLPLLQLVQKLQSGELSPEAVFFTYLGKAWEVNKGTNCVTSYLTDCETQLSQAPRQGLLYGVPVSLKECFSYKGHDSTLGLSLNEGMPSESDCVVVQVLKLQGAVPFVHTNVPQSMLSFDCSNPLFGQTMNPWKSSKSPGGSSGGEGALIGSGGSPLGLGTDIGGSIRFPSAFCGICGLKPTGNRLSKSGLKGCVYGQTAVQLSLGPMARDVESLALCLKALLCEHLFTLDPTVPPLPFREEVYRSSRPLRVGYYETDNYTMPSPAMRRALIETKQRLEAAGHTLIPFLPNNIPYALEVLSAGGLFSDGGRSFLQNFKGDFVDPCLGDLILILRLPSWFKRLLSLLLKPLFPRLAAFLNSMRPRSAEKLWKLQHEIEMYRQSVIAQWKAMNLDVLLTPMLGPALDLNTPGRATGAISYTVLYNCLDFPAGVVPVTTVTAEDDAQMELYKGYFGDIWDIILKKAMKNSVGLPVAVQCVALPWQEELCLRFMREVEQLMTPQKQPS
How it was run: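 10,000×g membrane fraction of rat brain (70 µg per sample) incubated in 50 mM Tris-HCl pH 9.5 at 37 °C for 30 min with N-arachidonoyl-[14C]-ethanolamine diluted with AEA. Released [14C]-ethanolamine measured by scintillation counting of the aqueous phase after CHCl3/MeOH 1:1 extraction. Means of three experiments.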

[3] = target: T3, Monoglyceride lipase (Homo sapiens, UniProt Q99685); assay: Inhibition of recombinant C-terminal His6-tagged human MAGL expressed in Escherichia coli using 2-arachidonoyl-[3H]-glycerol as substrate incubated for 20 mins by scintillation counting method
T3 sequence (Q99685 whole entry): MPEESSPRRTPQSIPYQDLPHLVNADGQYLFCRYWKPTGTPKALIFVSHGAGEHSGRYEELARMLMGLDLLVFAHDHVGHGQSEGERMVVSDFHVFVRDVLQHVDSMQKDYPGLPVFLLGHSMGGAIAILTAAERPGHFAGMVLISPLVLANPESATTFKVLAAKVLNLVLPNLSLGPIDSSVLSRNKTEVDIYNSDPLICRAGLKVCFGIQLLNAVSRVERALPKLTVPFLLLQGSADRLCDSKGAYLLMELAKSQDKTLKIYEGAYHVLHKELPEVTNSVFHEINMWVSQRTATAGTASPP

[4] = target: T4, Fatty-acid amide hydrolase 1 (Homo sapiens, UniProt O00519); assay: Inhibition of recombinant C-terminal His-tagged human FAAH expressed in sf21 cells using N-arachidonoyl-[14C]-ethanolamine as substrate assessed as reduction in [14C]ethanolamine production incubated for 30 mins by scintillation counting method
T4 sequence (O00519 whole entry): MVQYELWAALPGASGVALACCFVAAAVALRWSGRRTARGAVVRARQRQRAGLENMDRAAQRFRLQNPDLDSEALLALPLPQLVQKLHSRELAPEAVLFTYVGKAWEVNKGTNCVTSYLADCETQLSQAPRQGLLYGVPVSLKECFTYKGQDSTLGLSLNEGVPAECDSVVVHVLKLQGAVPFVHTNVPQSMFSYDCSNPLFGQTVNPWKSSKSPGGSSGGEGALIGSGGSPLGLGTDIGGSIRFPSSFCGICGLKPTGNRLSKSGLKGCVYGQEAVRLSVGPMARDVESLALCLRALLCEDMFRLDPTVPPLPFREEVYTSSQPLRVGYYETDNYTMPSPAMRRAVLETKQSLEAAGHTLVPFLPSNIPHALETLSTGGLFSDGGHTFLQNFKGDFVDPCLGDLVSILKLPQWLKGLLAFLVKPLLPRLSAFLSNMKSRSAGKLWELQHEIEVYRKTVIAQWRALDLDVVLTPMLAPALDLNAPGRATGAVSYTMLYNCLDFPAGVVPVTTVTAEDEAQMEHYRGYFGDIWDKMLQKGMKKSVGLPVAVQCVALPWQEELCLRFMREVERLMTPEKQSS
How it was run: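 Human recombinant FAAH (2 µg/sample) incubated in 50 mM Tris-HCl, pH 9.5, 37 °C, 30 min with N-arachidonoyl-[14C]-ethanolamine diluted with unlabelled AEA. [14C]-ethanolamine released was quantified by scintillation counting of the aqueous phase after extraction with 2 volumes CHCl3/MeOH 1:1. Values are means of three experiments.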

[5] = Selectivity ratio of IC50 for human recombinant C-terminal His-tagged FAAH expressed in sf21 cells to IC50 for recombinant C-terminal His6-tagged human MAGL expressed in Escherichia coli
How it was run: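 Ratio of IC50 values from two radiometric assays, each read by scintillation counting of the aqueous phase after CHCl3/MeOH 1:1 extraction. MGL assay: 10,000xg cytosolic fraction of human recombinant MGL (0.05 µg/sample), 50 mM Tris-HCl pH 7.0, 37 °C, 20 min, 2-arachidonoyl-[3H]-glycerol. FAAH assay: human recombinant FAAH (2 µg/sample), pH 9.5, 37 °C, 30 min, [14C]-anandamide. Means of three experiments.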

[6] = target: T3, Monoglyceride lipase; assay: Inhibition of recombinant C-terminal His6-tagged human MAGL expressed in Escherichia coli using 2-arachidonoyl-[3H]-glycerol as substrate preincubated for 10 mins followed by substrate addition measured after 20 mins by scintillation counting method
How it was run: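 Human recombinant MGL (10,000xg cytosolic fraction, 0.05 µg/sample) is pre-incubated with compound for 10 min. It is then incubated 20 min at 37 °C in 50 mM Tris-HCl pH 7.0 with 2-arachidonoyl-[3H]-glycerol diluted with unlabelled 2-AG. The mix is extracted with 2 vol CHCl3/MeOH 1:1, and [3H]-glycerol in the aqueous phase is counted by scintillation. Values are means of three experiments.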

Row | SMILES | IC50 [2] | IC50 [3] | further results
1 | O=C(Oc1ccc([N+](=O)[O-])cc1)N1CCC(C(O)(c2ccc3c(c2)OCO3)c2ccc3c(c2)OCO3)CC1 |  |  | IC50 [1]: > 10 µM
2 | COc1ccc([C@H]2C(=O)N(C3CCN(C(=O)n4cncn4)CC3)[C@@H]2c2ccc(OC)c(OC)c2)cc1 (racemic) | 0.725 µM |  | 
3 | O=C1[C@@H](c2ccc(F)cc2)[C@H](c2ccc3c(c2)OCO3)N1C1CCN(C(=O)n2cncn2)CC1 |  | 0.0312 µM | IC50 [4]: 7.74 µM; Ratio IC50 [5]: 248; IC50 [6]: 0.728 µM
4 | O=C1[C@H](c2ccc(F)cc2)[C@@H](c2ccc3c(c2)OCO3)N1C1CCN(Cc2ccccc2)CC1 (racemic) |  | > 10 µM | 
5 | O=C(N1CCCCC1)n1cncn1 |  | > 10 µM | 
6 | O=C1[C@H](c2ccc(F)cc2)[C@@H](c2ccc3c(c2)OCO3)N1C1CCN(C(=O)n2cncn2)CC1 [listing 1 of 2 here] |  | 0.0046 µM | IC50 [4]: 4.05 µM; IC50 [6]: 0.104 µM
7 | COc1ccc([C@H]2C(=O)N(C3CCN(C(=O)n4cncn4)CC3)[C@@H]2c2ccc(OC)cc2)cc1 (racemic) | 3.68 µM |  | 
8 | COc1ccc([C@H]2C(=O)N(C3CCN(C(=O)n4cncn4)CC3)[C@@H]2c2ccc(OC)c(OC)c2)cc1OC (racemic) | > 10 µM |  | 
9 | O=C1[C@H](c2ccc(F)cc2)[C@@H](c2ccc3c(c2)OCO3)N1C1CCN(C(=O)n2cncn2)CC1 [listing 2 of 2 here] |  |  | Ratio IC50 [5]: 880

Continued, in another order:

Row | IC50 [2] | IC50 [3] | SMILES | further results
10 | > 50 µM |  | O=C(OC(C(F)(F)F)C(F)(F)F)N1CCC(N2C(=O)[C@H](c3ccc(F)cc3)[C@H]2c2ccc3c(c2)OCO3)CC1 (racemic) | 
11 |  | 0.00141 µM | O=C(Oc1ccc([N+](=O)[O-])cc1)N1CCC(N2C(=O)[C@H](c3ccc(F)cc3)[C@H]2c2ccc3c(c2)OCO3)CC1 (racemic) | IC50 [4]: > 10 µM; Ratio IC50 [5]: > 7
12 | 2.59 µM |  | COc1ccc([C@H]2C(=O)N(C3CCN(C(=O)n4cncn4)CC3)[C@@H]2c2ccc3c(c2)OCO3)cc1 (racemic) | 
13 |  | > 10 µM | O=C1[C@H](c2ccc(F)cc2)[C@@H](c2ccc3c(c2)OCO3)N1C1CCN(C(=O)n2ccnc2)CC1 (racemic) | 
14 |  | > 10 µM | O=C1[C@H](c2ccc(F)cc2)[C@@H](c2ccc3c(c2)OCO3)N1C1CCNCC1 (racemic) | 
